ChEMBL document CHEMBL4368874, “Synthesis, biological evaluation, and structure activity relationship (SAR) study of pyrrolidine amide derivatives as N-acylethanolamine acid amidase (NAAA) inhibitors” (Medchemcomm, 2019)
Activity calls are given as the source filed them. No cut-off for these calls is given here.

T1: N-acylethanolamine-hydrolyzing acid amidase (Rattus norvegicus, UniProt Q5KTC7)
T1 sequence (Q5KTC7 whole entry): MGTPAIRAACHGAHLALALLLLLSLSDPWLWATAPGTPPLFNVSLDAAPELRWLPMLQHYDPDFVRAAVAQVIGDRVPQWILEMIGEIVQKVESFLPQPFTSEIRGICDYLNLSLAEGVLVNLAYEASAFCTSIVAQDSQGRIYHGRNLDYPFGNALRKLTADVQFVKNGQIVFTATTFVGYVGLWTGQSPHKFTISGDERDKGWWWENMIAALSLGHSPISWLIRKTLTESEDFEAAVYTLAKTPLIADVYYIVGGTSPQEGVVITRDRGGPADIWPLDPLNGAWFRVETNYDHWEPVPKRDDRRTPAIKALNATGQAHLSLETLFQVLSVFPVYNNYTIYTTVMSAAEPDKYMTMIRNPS

T2: Fatty-acid amide hydrolase 1 (Rattus norvegicus, UniProt P97612)
T2 sequence (P97612 whole entry): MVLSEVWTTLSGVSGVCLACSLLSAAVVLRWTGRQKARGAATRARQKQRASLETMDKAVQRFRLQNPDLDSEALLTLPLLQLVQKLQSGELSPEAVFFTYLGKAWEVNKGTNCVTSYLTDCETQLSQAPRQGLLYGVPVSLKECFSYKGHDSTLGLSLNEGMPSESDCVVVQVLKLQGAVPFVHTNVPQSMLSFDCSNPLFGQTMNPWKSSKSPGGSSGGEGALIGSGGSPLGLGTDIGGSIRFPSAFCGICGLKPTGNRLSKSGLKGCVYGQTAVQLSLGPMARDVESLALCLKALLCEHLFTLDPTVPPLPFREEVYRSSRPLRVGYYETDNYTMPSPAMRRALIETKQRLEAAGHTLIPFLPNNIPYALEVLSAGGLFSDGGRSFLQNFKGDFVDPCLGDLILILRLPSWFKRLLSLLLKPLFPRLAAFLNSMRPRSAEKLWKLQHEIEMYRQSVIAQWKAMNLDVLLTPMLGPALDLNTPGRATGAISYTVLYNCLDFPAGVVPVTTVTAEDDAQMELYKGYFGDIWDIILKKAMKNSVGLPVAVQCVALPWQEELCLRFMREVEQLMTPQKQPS

T3: N-acylethanolamine-hydrolyzing acid amidase (Rattus norvegicus) (UniProt Q5KTC7)
T3 sequence (whole entry): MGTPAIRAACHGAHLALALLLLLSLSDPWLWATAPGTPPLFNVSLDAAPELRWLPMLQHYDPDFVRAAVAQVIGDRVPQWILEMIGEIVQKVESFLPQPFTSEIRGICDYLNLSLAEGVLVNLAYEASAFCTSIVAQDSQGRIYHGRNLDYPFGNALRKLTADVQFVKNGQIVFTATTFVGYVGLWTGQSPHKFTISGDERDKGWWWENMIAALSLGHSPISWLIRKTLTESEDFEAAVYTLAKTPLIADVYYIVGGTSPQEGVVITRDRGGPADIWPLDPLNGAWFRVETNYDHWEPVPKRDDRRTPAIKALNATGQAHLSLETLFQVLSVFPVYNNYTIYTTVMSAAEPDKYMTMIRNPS

T4: Acid ceramidase (Rattus norvegicus) (UniProt Q6P7S1)
T4 sequence (whole entry): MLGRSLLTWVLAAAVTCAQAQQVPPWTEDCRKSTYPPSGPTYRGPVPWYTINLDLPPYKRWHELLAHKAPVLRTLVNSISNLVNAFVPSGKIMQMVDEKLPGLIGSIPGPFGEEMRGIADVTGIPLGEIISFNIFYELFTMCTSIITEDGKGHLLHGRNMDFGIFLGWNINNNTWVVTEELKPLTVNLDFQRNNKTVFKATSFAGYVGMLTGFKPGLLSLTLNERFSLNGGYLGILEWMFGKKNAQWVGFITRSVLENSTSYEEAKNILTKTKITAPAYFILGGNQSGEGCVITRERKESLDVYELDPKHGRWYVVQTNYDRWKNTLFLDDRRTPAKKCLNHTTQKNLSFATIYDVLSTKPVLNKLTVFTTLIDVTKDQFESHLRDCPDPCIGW


Tests used:
[1] = biological target: T1, N-acylethanolamine-hydrolyzing acid amidase; test: Inhibition of rat NAAA expressed in HEK293 cells using heptadecenoylethanolamide as substrate after 30 mins HPLC-MS/MS analysis
Summary of the method: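 Enzyme source: HEK293 cells stably overexpressing rat NAAA, grown in DMEM/10% FBS with G418. Cells were sonicated in 20 mM Tris-HCl pH 7.5 with 0.32 M sucrose, and the 800 × g supernatant was used. 30 µg protein was incubated with 25 µM heptadecenoylethanolamide for 30 min at 37 °C in 50 mM phosphate pH 4.5 with 0.1% Triton X-100 and 3 mM DTT. Stopped with methanol containing heptadecanoic acid internal standard; remaining substrate measured by HPLC-MS/MS; IC50 from curve fitting.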

[2] = biological target: T2, Fatty-acid amide hydrolase 1; test: Inhibition of rat FAAH expressed in HEK293 cells using [3H]AEA as substrate after 30 mins HPLC-MS/MS analysis; assay type: cell-based; conditions: in the assay text read “anandamide” for “[3H]AEA”
Summary of the method: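 Lysate supernatant from HEK293 cells overexpressing rat FAAH (sonication in Tris-sucrose, 800 × g spin). 30 µg protein incubated at 37 °C with 25 µM anandamide in 50 mM Tris-HCl pH 8.0 containing 0.05% fatty-acid-free BSA. Quenched with methanol containing heptadecanoic acid internal standard; remaining substrate quantified by HPLC-MS/MS; IC50 by curve fitting.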

[3] = biological target: T2, Fatty-acid amide hydrolase 1; test: Inhibition of rat FAAH expressed in HEK293 cells using anandamide as substrate after 30 mins HPLC-MS/MS analysis
Mus musculus [4] = test: Anti-inflammatory activity in mouse model of LPS-induced acute lung injury at 30 mg/kg, po qd for 5 days co-treated with 2 mg/kg, ip bid PPAR-alpha antagonist MK886 by hematoxylin and eosin staining-based light microscopic analysis; assay type: functional, organism-based
Summary of the method: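 129s mice (20-22 g), 6-8 per group, were anesthetized and given intratracheal LPS (7 mg/kg) in PBS. Oral dosing at 30 mg/kg once daily (vehicle: saline, 5% PEG 400, 5% Tween 80) started on the LPS day, together with MK886 at 2 mg/kg i.p. Sacrifice at day 5. Lungs were fixed in paraformaldehyde, embedded in paraffin, sectioned at 5 µm and stained with H&E.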

Mus musculus [5] = test: Anti-inflammatory activity in mouse model of LPS-induced acute lung injury assessed as reduction in lung edema at 30 mg/kg, po qd for 5 days by hematoxylin and eosin staining-based light microscopic analysis; assay type: functional, organism-based
Summary of the method: (§1)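 129s mice (20-22 g), randomly grouped at 6-8 per group. Under anesthesia they received intratracheal LPS (7 mg/kg) in PBS. From the day of LPS they got oral dosing once daily at 30 mg/kg in saline with 5% PEG 400 and 5% Tween 80, or vehicle alone. Killed 5 days after LPS. Lungs were fixed in paraformaldehyde at 4 °C, paraffin-embedded, cut at 5 µm and H&E-stained.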

[6] = Half life in pH 5 phosphate buffer by HPLC analysis; assay type: physicochemical
Summary of the method: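 Compound at 1 µM final (DMSO ≤1%) in 50 mM phosphate buffer pH 5.0, held at 37 °C for 16 h; remaining compound determined by HPLC.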

[7] = Half life in rat 80% plasma by HPLC analysis; assay type: ADME, cell-free
Summary of the method: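 Fresh rat plasma diluted to 80% (v/v) with PBS pH 7.4. Compound added to 1 µM final (DMSO ≤1%), incubated at 37 °C for 16 h; remaining compound measured by HPLC.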

Mus musculus [8] = test: Anti-inflammatory activity in mouse model of LPS-induced acute lung injury assessed as reduction in leukocytes in lungs at 30 mg/kg, po qd for 5 days by hematoxylin and eosin staining-based light microscopic analysis; assay type: functional, organism-based; summary of the method: as §1
[9] = Half life in pH 7.4 tris-HCl buffer by HPLC analysis
[10] = biological target: T3, N-acylethanolamine-hydrolyzing acid amidase (Rattus norvegicus); test: Reversible inhibition of rat NAAA expressed in HEK293 cells at 5 uM using heptadecenoylethanolamide as substrate after 8 hrs by rapid dilution based HPLC-MS/MS analysis; assay type: cell-based
Rattus norvegicus = species on record: Rattus norvegicus; test: Selectivity ratio of IC50 for rat FAAH expressed in HEK293 cells to IC50 for rat […]; assay type: cell-based
[11] = biological target: T4, Acid ceramidase (Rattus norvegicus); test: Inhibition of rat acid ceramidase at 100 uM using N-lauroylceramide as substrate after 30 mins by LC-MS analysis relative to control
Summary of the method: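 100 µg recombinant rat acid ceramidase incubated for 30 min at 37 °C in 50 mM phosphate pH 5.0 with 0.1% Triton X-100, 3 mM DTT, 100 µM N-lauroylceramide substrate and test compound. Stopped with methanol containing 1 nmol heptadecanoic acid; products analysed by LC/MS.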

[12] = compound: O=C(/C=C/c1ccc(-c2ccccc2)cc1)N1CCCC1; test: Competitive inhibition of rat NAAA expressed in HEK293 cells assessed as substrate Km at 5 uM using heptadecenoylethanolamide as substrate after 30 mins by Michaelis Menten plot analysis (reference value: 207 +/- 16 uM); assay type: cell-based
[13] = compound: O=C(/C=C/c1ccc(-c2ccccc2)cc1)N1CCCC1; test: Competitive inhibition of rat NAAA expressed in HEK293 cells assessed as substrate Vmax at 5 uM using heptadecenoylethanolamide as substrate after 30 mins by Michaelis Menten plot analysis (reference value: 5.89 +/- 0.12 nmol/min/mg protein); assay type: cell-based

Molecule	IC50 [1] [µM]	further results
O=C(CCc1ccc(-c2ccc(F)cc2)cc1)N1CCCC1	3.4	–
COc1cccc(CCCCCCC(=O)N2CCCC2)c1	> 100	–
Cc1ccccc1CCCCCCC(=O)N1CCCC1	68.4	–
O=C(CCCCCCC1CCCCC1)N1CCCC1	5.7	–
COC(=O)c1cccc(CCCCCCC(=O)N2CCCC2)c1	> 100	–
O=C(CCCCc1ccc2c(c1)OCO2)N1CCCC1	5.5	IC50 [2]: 42.8 µM
CCCc1ccc(CCCCCCC(=O)N2CCCC2)cc1	> 100	–
O=C(CCCCCCc1cccs1)N1CCCC1	14.1	–
O=C(CCc1ccc(-c2ccc3c(c2)OCO3)cc1)N1CCCC1	> 100	IC50 [2]: 91 µM
O=C(CCc1ccc(-c2cccc(Cl)c2)cc1)N1CCCC1	25.4	–
O=C(CCc1ccc(-c2ccc(Cl)cc2)cc1)N1CCCC1	48.6	–
O=C(O)c1ccc(CCCCCCC(=O)N2CCCC2)cc1	> 100	–
O=C(CCCCCCc1ccsc1)N1CCCC1	13.2	–
O=C(CCc1ccc(-c2ccccc2F)cc1)N1CCCC1	2.8	–
O=C(CCCCCCc1ccc(Cl)cc1)N1CCCC1	34.5	–
O=C(CCc1ccc(-c2cccnc2)cc1)N1CCCC1	> 100	–
O=C(/C=C/C=C/c1ccc2c(c1)OCO2)N1CCCC1 [TRICHOSTACHINE]	4.1	IC50 [3]: 61.3 µM
Cc1ccc(-c2ccc(CCC(=O)N3CCCC3)cc2)cc1	33.2	–
Cc1ccc(CCCCCCC(=O)N2CCCC2)cc1	9.6	–
Cc1cccc(-c2ccc(CCC(=O)N3CCCC3)cc2)c1	16.5	–
COc1ccc(CCCCCCC(=O)N2CCCC2)cc1	35.4	–
O=C(CCCCCCc1cccc(F)c1)N1CCCC1	7.3	–
O=C(CCCCCCc1cccc(Cl)c1)N1CCCC1	3.7	–
O=C(/C=C/c1ccc(-c2ccccc2)cc1)N1CCCC1	1.5	Activity (Mus musculus [4]): inactive; Activity (Mus musculus [5]): Active; half-life [6]: > 16 h; half-life [7]: > 16 h; IC50 [2]: 550 µM; Activity (Mus musculus [8]): Active; half-life [9]: > 16 h; inhibition [10]: Active
O=C(CCc1ccc(-c2ccccc2Cl)cc1)N1CCCC1	> 100	–

Molecule	IC50 [1] [µM]	further results
O=C(CCc1ccc(-c2cccc(F)c2)cc1)N1CCCC1	1.8	–
COC(=O)c1ccc(CCCCCCC(=O)N2CCCC2)cc1	> 100	–
O=C(CCCCCCc1ccccc1Cl)N1CCCC1	> 100	–
O=C(CCc1ccc(-c2ccccn2)cc1)N1CCCC1	> 100	–
O=C(CCc1ccc(-c2ccccc2)cc1)N1CCCC1	–	IC50 [2]: 91.5 µM
O=C(CCc1ccc(Oc2ccccc2)cc1)N1CCCC1	> 100	IC50 [2]: 120 µM
O=C(CCCCCCc1ccccn1)N1CCCC1	> 100	–
O=C(CCCCCCc1cccnc1)N1CCCC1	> 100	–
Cc1cccc(CCCCCCC(=O)N2CCCC2)c1	8.3	–
O=C(CCCC/C=C/c1cccc(OCc2ccccc2)c1)N1CCCC1	> 100	–
O=C(CCCCCCc1ccc(F)cc1)N1CCCC1	8	–
O=C(CCCCCCc1ccccc1F)N1CCCC1	13.7	–
O=C(CCc1ccc(C2CCCCC2)cc1)N1CCCC1	0.5	Ratio IC50 (Rattus norvegicus): > 200; inhibition [11]: < 10%
O=C(CCCCCCc1ccc(O)cc1)N1CCCC1	5.6	–
O=C(CCc1ccc(OC2CCCCC2)cc1)N1CCCC1	0.7	–
O=C(O)c1cccc(CCCCCCC(=O)N2CCCC2)c1	> 100	–
Cc1ccccc1-c1ccc(CCC(=O)N2CCCC2)cc1	> 100	–
O=C(CCc1ccc(-c2cccs2)cc1)N1CCCC1	> 100	–
O=C(CCc1ccc(-c2ccsc2)cc1)N1CCCC1	2.5	–
O=C(CCCC/C=C/c1ccc(OCc2ccccc2)cc1)N1CCCC1	> 100	–
O=C(CCCCCCc1cccc(O)c1)N1CCCC1	> 100	–
CCCc1cccc(CCCCCCC(=O)N2CCCC2)c1	> 100	–
O=C(CCC1CCC(Oc2ccccc2)CC1)N1CCCC1 (configuration not stated)	2.8	IC50 [2]: 45.1 µM
O=C(CCC1CCC(c2ccccc2)CC1)N1CCCC1 (configuration not stated)	0.48	IC50 [2]: 66 µM
N-acylethanolamine-hydrolyzing acid amidase (Rattus norvegicus), Q5KTC7 (protein) MGTPAIRAACHGAHLALALLLLLSLSDPWLWATAPGTPPLFNVSLDAAPELRWLPMLQHYDPDFVRAAVAQVIGDRVPQWILEMIGEIVQKVESFLPQPFTSEIRGICDYLNLSLAEGVLVNLAYEASAFCTSIVAQDSQGRIYHGRNLDYPFGNALRKLTADVQFVKNGQIVFTATTFVGYVGLWTGQSPHKFTISGDERDKGWWWENMIAALSLGHSPISWLIRKTLTESEDFEAAVYTLAKTPLIADVYYIVGGTSPQEGVVITRDRGGPADIWPLDPLNGAWFRVETNYDHWEPVPKRDDRRTPAIKALNATGQAHLSLETLFQVLSVFPVYNNYTIYTTVMSAAEPDKYMTMIRNPS	–	Km [12]: 322 µM; Vmax [13]: 5.88 nmol/min/mg
